Results published in ChEMBL document CHEMBL4414574, “Structure-Based Discovery and Development of a Series of Potent and Selective Bromodomain and Extra-Terminal Protein Inhibitors” (J Med Chem, 2019).
The source made the active and inactive calls. The rule behind the calls is not given here.

Legend:
[1] = AUC (0 to infinity) in ICR mouse at 3 mg/kg, po administered via gavage measured after 0.25 to 24 hrs by UPLC/MS analysis; type: ADME, organism-based; design: dose 3 mg/kg, time infinity, route oral; conditions: in vivo
How it was run: (§1)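 Male ICR mice were dosed orally in 1% DMSO/0.5% HPMC vehicle. Plasma (and brain, where stated) concentrations gave Tmax, Cmax, T1/2, AUC0-t and AUC0-inf.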

[2] = Tmax in ICR mouse at 3 mg/kg, po administered via gavage measured after 0.25 to 24 hrs by UPLC/MS analysis; type: ADME, organism-based; conditions: in vivo
How it was run: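 Male ICR mice dosed orally (3, 10 or 100 mg/kg, per line) in 1% DMSO/0.5% HPMC vehicle; plasma drug levels measured.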

[3] = Cmax in ICR mouse at 3 mg/kg, po administered via gavage measured after 0.25 to 24 hrs by UPLC/MS analysis; type: ADME, organism-based; design: dose 3 mg/kg, route oral; conditions: in vivo
How it was run: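 Male ICR mice dosed orally in 1% DMSO/0.5% HPMC vehicle; plasma or brain drug levels used to derive Tmax, Cmax, AUC0-t, AUC0-inf and T1/2.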

[4] = tested on: MM1.S; assay: Antiproliferative activity against human MM1S cells after 72 hrs by CCK8 or SRB assay; type: functional, cell-based
How it was run: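 IC50 against MM.1S cell proliferation was taken as the mean of three independent experiments, each run in triplicate, reported with SEM.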

[5] = tested on: MM1.S; assay: Antitumor activity against human MM1S cells xenografted in SCID mouse assessed as tumor growth at 20 mg/kg, po administered daily relative to control; type: functional
[6] = molecular target: T1, Bromodomain-containing protein 4 (Homo sapiens, UniProt O60885); assay: Displacement of 5-FITC labelled (+)-JQ1 from His6-tagged human BRD4 bromodomain 1 expressed in Escherichia coli BL21(DE3) )-codon plus-RIL cells incubated for 4 hrs in dark condition by fluorescence anisotropy binding assay
[7] = Half life in ICR mouse at 3 mg/kg, po administered via gavage measured after 0.25 to 24 hrs by UPLC/MS analysis; type: ADME, organism-based; conditions: in vivo
How it was run: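 Male ICR mice dosed orally; vehicle 1% DMSO/0.5% HPMC. Plasma pharmacokinetic parameters, including T1/2, were determined after the single oral dose.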

[8] = molecular target: Cytochrome P450 3A4 (Homo sapiens, UniProt P08684); assay: Time-dependent inhibition of CYP3A4 in human liver microsomes at 10 uM using midazolam or testosterone as substrate preincubated up to 30 mins followed by NADPH generating system addition and measured after 10 mins; type: ADME
Chain of Cytochrome P450 3A4 (P08684 whole entry): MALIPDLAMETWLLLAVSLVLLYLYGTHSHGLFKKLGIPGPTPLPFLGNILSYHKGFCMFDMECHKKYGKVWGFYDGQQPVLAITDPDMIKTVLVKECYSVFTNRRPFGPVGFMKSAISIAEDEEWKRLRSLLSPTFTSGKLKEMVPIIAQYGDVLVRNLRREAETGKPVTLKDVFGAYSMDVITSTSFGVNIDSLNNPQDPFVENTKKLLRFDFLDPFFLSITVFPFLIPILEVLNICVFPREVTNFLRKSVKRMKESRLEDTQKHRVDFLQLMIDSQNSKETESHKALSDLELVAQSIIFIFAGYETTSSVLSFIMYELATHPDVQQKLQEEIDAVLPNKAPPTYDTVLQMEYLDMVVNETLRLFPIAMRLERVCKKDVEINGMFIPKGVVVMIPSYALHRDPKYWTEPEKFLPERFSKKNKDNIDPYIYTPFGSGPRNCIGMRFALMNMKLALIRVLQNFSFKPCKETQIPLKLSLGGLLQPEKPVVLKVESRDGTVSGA
How it was run: (§2)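 Human liver microsomes 0.2 mg/mL, 100 mM phosphate pH 7.4, 10 μM test compound, preincubated 0, 5, 10 and 30 min at 37 °C; then NADPH plus probe cocktail (5 μM midazolam, 50 μM testosterone, 5 μM dextromethorphan, 10 μM diclofenac, 50 μM phenacetin, 50 μM S-(+)-mephenytoin) added; 10 min reaction; kobs in units of 10^-4/min.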

[9] = Half life in mouse liver microsomes at 1 uM preincubated for 5 mins followed by NADPH addition and measured after 5 to 30 mins by LC/MS/MS analysis; type: ADME, Microsome; conditions: mouse liver microsomes
[10] = molecular target: Cytochrome P450 2C9 (Homo sapiens, UniProt P11712); assay: Time-dependent inhibition of CYP2C9 in human liver microsomes at 10 uM using diclofenac as substrate preincubated up to 30 mins followed by NADPH generating system addition and measured after 10 mins; type: ADME; how it was run: as §2
Chain of Cytochrome P450 2C9 (P11712 whole entry): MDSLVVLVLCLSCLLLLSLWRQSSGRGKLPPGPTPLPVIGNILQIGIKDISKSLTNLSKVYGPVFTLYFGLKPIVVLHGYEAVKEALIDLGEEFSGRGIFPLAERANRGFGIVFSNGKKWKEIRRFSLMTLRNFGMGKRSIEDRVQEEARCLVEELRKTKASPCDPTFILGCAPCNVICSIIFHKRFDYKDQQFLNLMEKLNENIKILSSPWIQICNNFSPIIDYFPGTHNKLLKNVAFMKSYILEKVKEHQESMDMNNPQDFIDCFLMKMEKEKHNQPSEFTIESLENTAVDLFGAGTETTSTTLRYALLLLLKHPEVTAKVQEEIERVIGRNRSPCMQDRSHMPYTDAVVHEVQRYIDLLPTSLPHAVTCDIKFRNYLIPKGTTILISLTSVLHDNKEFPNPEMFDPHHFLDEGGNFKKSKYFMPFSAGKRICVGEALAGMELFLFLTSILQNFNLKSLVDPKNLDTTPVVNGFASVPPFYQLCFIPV

[11] = Intrinsic clearance in human liver microsomes at 1 uM preincubated for 5 mins followed by NADPH addition and measured after 5 to 30 mins by LC/MS/MS analysis; type: ADME, Microsome; conditions: read-out: CLH
How it was run: (§3)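 Liver microsomes (0.5 mg/mL) preincubated 5 min at 37 °C with 1 μM compound in 0.1 M phosphate buffer pH 7.4 containing 1 mM EDTA and 5 mM MgCl2; started with 1 mM NADPH; sampled at 0, 5, 10 and 30 min; quenched with cold acetonitrile; parent remaining quantified by LC/MS/MS.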

[12] = molecular target: Bromodomain-containing protein 2 (Homo sapiens) (UniProt P25440); assay: Inhibition of BRD2 bromodomain 1 (unknown origin)
Chain of Bromodomain-containing protein 2 (Homo sapiens) (P25440 whole entry, looked up): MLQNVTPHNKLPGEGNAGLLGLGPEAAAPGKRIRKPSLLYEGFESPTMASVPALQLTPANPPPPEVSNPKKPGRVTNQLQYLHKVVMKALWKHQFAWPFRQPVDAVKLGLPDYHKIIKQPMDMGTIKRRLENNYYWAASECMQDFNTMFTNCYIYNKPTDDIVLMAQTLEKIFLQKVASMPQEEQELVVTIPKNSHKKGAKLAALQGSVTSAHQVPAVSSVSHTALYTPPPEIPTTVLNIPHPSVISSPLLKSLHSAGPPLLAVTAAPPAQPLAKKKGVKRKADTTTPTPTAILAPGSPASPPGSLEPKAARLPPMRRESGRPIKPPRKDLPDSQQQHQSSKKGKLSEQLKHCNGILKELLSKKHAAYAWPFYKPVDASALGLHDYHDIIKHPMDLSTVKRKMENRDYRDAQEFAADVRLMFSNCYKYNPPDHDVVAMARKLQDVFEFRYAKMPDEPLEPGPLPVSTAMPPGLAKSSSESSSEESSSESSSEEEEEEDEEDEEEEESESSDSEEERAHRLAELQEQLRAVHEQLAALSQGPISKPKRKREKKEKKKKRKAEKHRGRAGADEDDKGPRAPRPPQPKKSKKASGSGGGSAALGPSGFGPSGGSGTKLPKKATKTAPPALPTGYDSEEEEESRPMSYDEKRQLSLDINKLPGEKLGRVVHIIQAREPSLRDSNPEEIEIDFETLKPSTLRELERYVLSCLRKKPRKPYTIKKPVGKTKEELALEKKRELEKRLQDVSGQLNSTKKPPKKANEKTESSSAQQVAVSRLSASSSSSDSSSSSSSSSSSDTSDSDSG

[13] = molecular target: Histone acetyltransferase p300 (Homo sapiens) (UniProt Q09472); assay: Inhibition of EP300 (unknown origin) at 1 uM
How it was run: (§4)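 Bromodomain binding panel (32 bromodomains) screened at 1 μM; primary binding read-out reported as percent of control, lower values meaning stronger binding.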

[14] = molecular target: Cytochrome P450 2C19 (Homo sapiens, UniProt P33261); assay: Time-dependent inhibition of CYP2C19 in human liver microsomes at 10 uM using mephenytoin as substrate preincubated up to 30 mins followed by NADPH generating system addition and measured after 10 mins; type: ADME; how it was run: as §2
Chain of Cytochrome P450 2C19 (P33261 whole entry): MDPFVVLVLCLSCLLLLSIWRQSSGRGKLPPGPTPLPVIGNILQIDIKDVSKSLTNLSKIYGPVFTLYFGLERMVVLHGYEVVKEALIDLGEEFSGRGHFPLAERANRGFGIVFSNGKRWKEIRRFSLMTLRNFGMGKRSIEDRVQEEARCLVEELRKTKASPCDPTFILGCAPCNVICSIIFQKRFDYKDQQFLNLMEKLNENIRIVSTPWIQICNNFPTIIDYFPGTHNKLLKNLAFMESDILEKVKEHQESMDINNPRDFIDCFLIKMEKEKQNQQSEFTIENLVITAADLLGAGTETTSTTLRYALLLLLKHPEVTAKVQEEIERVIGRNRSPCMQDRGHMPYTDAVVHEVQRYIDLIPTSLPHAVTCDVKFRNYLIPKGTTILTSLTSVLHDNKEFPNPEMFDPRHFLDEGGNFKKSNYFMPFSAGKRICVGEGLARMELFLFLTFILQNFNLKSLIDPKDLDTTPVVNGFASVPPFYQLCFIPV

[15] = Half life in human liver microsomes at 1 uM preincubated for 5 mins followed by NADPH addition and measured after 5 to 30 mins by LC/MS/MS analysis; type: ADME, Microsome
[16] = molecular target: T1, Bromodomain-containing protein 4; assay: Inhibition of BRD4 bromodomain 2 (unknown origin)
[17] = molecular target: CYP2C19 (Homo sapiens, UniProt P33261); assay: Reversible inhibition of CYP2C19 in human liver microsomes at 10 uM using mephenytoin as substrate preincubated for 5 mins followed by NADPH generating system addition and measured after 20 mins relative to control; type: ADME; conditions: probe mephenytoin
Chain of CYP2C19 (P33261 whole entry): as above
How it was run: (§5)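 Human liver microsomes 0.2 mg/mL, 100 mM phosphate pH 7.4, 10 μM test compound, probe cocktail (10 μM midazolam, 100 μM testosterone, 10 μM dextromethorphan, 20 μM diclofenac, 100 μM phenacetin, 100 μM mephenytoin); organic solvent <1%; 5 min preincubation at 37 °C, started with NADPH-generating system, 20 min reaction; metabolite formation expressed relative to PBS control.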

[18] = Solubility of the compound at pH 2 to 7; type: physicochemical; conditions: buffer
[19] = molecular target: Bromodomain-containing protein 2 (Homo sapiens) (UniProt P25440); assay: Inhibition of BRD2 bromodomain 2 (unknown origin); how it was run: as §4
[20] = molecular target: CYP3A4 (Homo sapiens, UniProt P08684); assay: Reversible inhibition of CYP3A4 in human liver microsomes at 10 uM using midazolam or testosterone as substrate preincubated for 5 mins followed by NADPH addition and measured after 20 mins relative to control; type: ADME; conditions: probe midazolam or testosterone; how it was run: as §5
Chain of CYP3A4 (P08684 whole entry): as the sequence (P08684 whole entry) above

[21] = molecular target: CYP2C9 (Homo sapiens, UniProt P11712); assay: Reversible inhibition of CYP2C9 in human liver microsomes at 10 uM using diclofenac as substrate preincubated for 5 mins followed by NADPH generating system addition and measured after 20 mins relative to control; type: ADME; conditions: probe diclofenac; how it was run: as §5
Chain of CYP2C9 (P11712 whole entry): as the sequence (P11712 whole entry) above

[22] = Solubility of the compound in water; type: physicochemical; conditions: buffer
[23] = AUC (0 to t) in ICR mouse at 3 mg/kg, po administered via gavage measured after 0.25 to 24 hrs by UPLC/MS analysis; type: ADME, organism-based; design: time upper 24 hr, time lower 0.25 hr, dose 3 mg/kg, route oral; conditions: in vivo; how it was run: as §1
[24] = molecular target: T1, Bromodomain-containing protein 4; assay: Inhibition of BRD4 bromodomain 1 (unknown origin)
How it was run: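 BRD4 BD1 (His6-tagged, E. coli BL21(DE3)-expressed, Ni-NTA purified) at 10 nM with 5 nM FITC-labelled (+)-JQ1 tracer; 50 mM HEPES pH 7.4, 150 mM NaCl, 0.5 mM CHAPS, DMSO 2‰ final; graded inhibitor; 4 h dark equilibration at room temperature; fluorescence anisotropy read (ex 485/em 530 nm). IC50 from two independent experiments in duplicate, mean ± SEM.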

[25] = molecular target: T2, Cytochrome P450 1A2 (Homo sapiens, UniProt P05177); assay: Time-dependent inhibition of CYP1A2 in human liver microsomes at 10 uM using phenacetin as substrate preincubated up to 30 mins followed by NADPH generating system addition and measured after 10 mins; type: ADME; how it was run: as §2
T2 sequence (P05177 whole entry): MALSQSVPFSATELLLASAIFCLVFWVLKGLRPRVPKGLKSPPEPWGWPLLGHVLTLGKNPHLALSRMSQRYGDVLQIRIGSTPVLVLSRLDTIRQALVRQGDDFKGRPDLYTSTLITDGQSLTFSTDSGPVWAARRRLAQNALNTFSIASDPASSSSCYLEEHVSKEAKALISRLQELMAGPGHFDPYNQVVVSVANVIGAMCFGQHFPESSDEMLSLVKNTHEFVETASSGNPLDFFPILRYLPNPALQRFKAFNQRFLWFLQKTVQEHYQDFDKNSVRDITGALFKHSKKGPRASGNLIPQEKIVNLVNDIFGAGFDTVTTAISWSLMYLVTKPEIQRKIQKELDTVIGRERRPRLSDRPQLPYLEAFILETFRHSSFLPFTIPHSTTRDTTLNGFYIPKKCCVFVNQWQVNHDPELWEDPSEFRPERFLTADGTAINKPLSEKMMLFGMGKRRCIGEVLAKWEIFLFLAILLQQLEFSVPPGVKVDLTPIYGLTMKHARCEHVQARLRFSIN

[26] = Intrinsic clearance in mouse liver microsomes at 1 uM preincubated for 5 mins followed by NADPH addition and measured after 5 to 30 mins by LC/MS/MS analysis; type: ADME, Microsome; conditions: read-out: CLH; how it was run: as §3
[27] = molecular target: Cytochrome P450 2D6 (Homo sapiens, UniProt P10635); assay: Time-dependent inhibition of CYP2D6 in human liver microsomes at 10 uM using dextromethorphan as substrate preincubated up to 30 mins followed by NADPH generating system addition and measured after 10 mins; type: ADME; how it was run: as §2
Chain of Cytochrome P450 2D6 (P10635 whole entry): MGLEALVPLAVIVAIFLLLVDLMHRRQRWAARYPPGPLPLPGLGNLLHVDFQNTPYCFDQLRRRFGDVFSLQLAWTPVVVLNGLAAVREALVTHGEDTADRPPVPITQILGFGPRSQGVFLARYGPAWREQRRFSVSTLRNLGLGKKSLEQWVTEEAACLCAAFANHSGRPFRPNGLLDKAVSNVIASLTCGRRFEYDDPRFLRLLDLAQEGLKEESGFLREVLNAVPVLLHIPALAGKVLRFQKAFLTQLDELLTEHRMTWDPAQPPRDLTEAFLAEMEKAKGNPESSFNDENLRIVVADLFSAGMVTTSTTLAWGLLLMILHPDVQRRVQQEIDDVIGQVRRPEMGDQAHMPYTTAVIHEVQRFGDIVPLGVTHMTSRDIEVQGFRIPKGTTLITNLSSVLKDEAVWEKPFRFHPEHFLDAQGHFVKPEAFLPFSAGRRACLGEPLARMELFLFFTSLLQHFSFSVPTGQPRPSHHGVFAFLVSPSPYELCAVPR

Cc1ccc(-n2c(C)nnc2-c2ccc3c(c2)N(C2CC2)C(C)C(=O)N3C)cc1 (configuration not stated)
AUC(0-inf) [1]: 244 ng·h/mL | Tmax [2]: 18 min | Cmax [3]: 265 ng/mL | IC50 [4]: 3.3 nM | T/C [5]: 67.4% | IC50 [6]: 5.7 nM | half-life [7]: 42 min | TDI [8]: Not Active | half-life at 1 µM [9]: 3 min | TDI [10]: Not Active | microsomal CLint at 1 µM [11]: 44 µL/min/mg | inhibition activity call (active/inactive) [12]: Active | inhibition [13]: inactive | TDI [14]: Not Active | half-life at 1 µM [15]: 31.5 min | inhibition [16]: Active | inhibition at 20 min, 10 µM [17]: 41% | solubility [18]: Insoluble | inhibition [19]: Active | inhibition at 20 min, 10 µM [20]: 3% | inhibition at 20 min, 10 µM [21]: 10% | solubility [22]: Insoluble | AUC(0-t) [23]: 243 ng·h/mL | inhibition [24]: Active | TDI [25]: Not Active | microsomal CLint at 1 µM [26]: 460 µL/min/mg | TDI [27]: Not Active
